The structures appear in SMILES notation. Activity calls are given as the source filed them.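 Rule for the calls, unless noted: active = NADPH fluorescence slope more negative than the mean of all samples by about 3 SD, 99.7% confidence; inactive = the rest.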

The source of these data is PubChem BioAssay.

Assay [1] is described as follows: inhibitors of TNFa-induced NFkB p65 translocation, primary screen, imaging, HUVEC, MLSMR starter and 10KST1 sets (AID 438;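 active = inhibition above 20% together with a positive visual image hit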;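 note: compound added about 3h40 before a 20 min TNFalpha stimulation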;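 for inhibition: signal is the nuclear over cytoplasmic p65 intensity ratio per well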). As to conditions: HUVEC TNFa-induced p65 nuclear translocation; cell count: measured here: nuclei count (cytotoxicity indicator), at 2.08 µM unless noted; inhibition: at 2 µM, stronger effect = higher value unless noted.
The nature of assay [2]: inhibitors of mutant huntingtin aggregation, primary screen, imaging, exon1htt(103Q)mCFP cells, high-content imaging (AID 483;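 active = visual image review flags a hit and inhibition of aggregation exceeds 20%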;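 note: compound exposure lasted 3 days before fixation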;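 for nuclei count: percent of the per-plate median nuclei count of sample wells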). As to conditions: exon1htt(103Q)mCFP cell line, aggregate imaging, at 2 µM; inhibition of aggregation: stronger effect = higher value; nuclei count: measured here: cell count, toxicity.
Assay [3] in a line: inhibitors of E-selectin induction by TNFa, primary screen, imaging, HUVEC, immunofluorescence, MLSMR starter and 10KST1 sets (AID 487;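 active = visually confirmed hit in the image check and inhibition above 20%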;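 for inhibition: signal is fraction of cell area covered by stained E-selectin grains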;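 for nuclei count: 100% = median nuclei count of all wells on the same plate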). The conditions noted are these: HUVEC TNFalpha-induced E-selectin immunofluorescence imaging, at 2 µM; inhibition: stronger effect = higher value; nuclei count: measured here: cell number, toxicity.
In assay [4] the target is Voltage-gated potassium channel subunit beta-2 (Rattus norvegicus) (UniProt P62483). As to the kind of experiment: KvBeta enzyme negative modulators, primary screen, biochemical, NADPH fluorescence (AID 622;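 active = fluorescence slope higher than the sample average by over 3 SD, cut at about -0.22 in these data, passing the limit was not always enough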;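 note: slope of raw intensity against log time taken from 70 to 1610 s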). The conditions noted are these: recombinant KvBeta, 4-cyanobenzaldehyde reduction, at 10 µM, stronger effect = higher value.
Sequence of Voltage-gated potassium channel subunit beta-2 (Rattus norvegicus) (P62483 whole entry, looked up): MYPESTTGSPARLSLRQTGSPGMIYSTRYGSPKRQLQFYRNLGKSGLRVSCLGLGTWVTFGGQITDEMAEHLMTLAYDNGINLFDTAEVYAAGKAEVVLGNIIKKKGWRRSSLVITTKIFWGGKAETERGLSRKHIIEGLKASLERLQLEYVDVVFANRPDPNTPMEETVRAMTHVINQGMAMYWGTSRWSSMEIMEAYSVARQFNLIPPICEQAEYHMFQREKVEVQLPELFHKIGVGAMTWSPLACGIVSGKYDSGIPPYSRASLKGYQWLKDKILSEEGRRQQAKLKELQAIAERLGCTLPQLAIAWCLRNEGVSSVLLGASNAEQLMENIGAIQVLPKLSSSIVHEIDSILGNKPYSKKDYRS
The target is the same in assay [5]. As to the kind of experiment: KvBeta positive modulators, primary screen, biochemical, NADPH fluorescence (AID 623).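 Note: fluorescence intensity change per second fitted from 20 to 320 s.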 The conditions noted are these: Recombinant KvBeta, NADPH fluorescence decrease slope, 10 min; at 10 µM; stronger effect = lower value.
Assay [6] deals with Muscarinic acetylcholine receptor M4 (Homo sapiens) (UniProt P08173). As to the kind of experiment: compounds altering M4/GIRK thallium flux, either direction, primary screen, M4 allosteric agonist project, cell-based, HEK293 M4/GIRK, BTC-AM (AID 625;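 active = fluorescence slope after compound addition differing from the mean of all tested samples at 99.7% confidence, mostly higher but some lower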;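 note: thallium influx through GIRK channels coupled to M4 in HEK293 cells with BTC-AM dye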). As to conditions: at 10 µM, actives lie on both sides. In outline:
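assay system = HEK293 cells with M4 receptor and GIRK channels | medium = pH 7.3 thallium assay buffer | doses = 10 µM final, single point | timing = cells overnight at 37 °C, BTC-AM loading 1 h, reads 2 min total | signal = BTC-AM fluorescence, 1 Hz kinetic reads | read-out = post-addition slope, 15–24 s, of baseline-normalized fluorescence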

Assay [7] can be described thus: inhibitors of Sendai virus-induced IRF3 signaling, primary screen, TLR/RLR signaling modifier project, cell-based, Sendai virus stimulus, luciferase, 10K MLSCN set (AID 602276;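 active = inhibition at or above 50% at 10 µM; inactive = inhibition below 50%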;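 note: firefly luciferase from ISG56 promoter only with Renilla not read in this screen; 0% = Sendai virus plus DMSO and 100% = medium plus DMSO without virus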). The conditions noted are these: HEK293 RL24 IRF3 luciferase reporter, at 10 µM, stronger effect = higher value. (In general: In a reporter assay the amount or activity of a reporter protein is the signal.)

Assay [8] in a line: inhibitors of poly I:C-induced TLR3 signaling, primary screen, cell-based, poly I:C stimulus, luciferase, 10K MLSCN set (AID 602277;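 active = inhibition of the reporter signal at or above 50%; inactive = inhibition below 50%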). As to conditions: HEK293-TLR3 RL24 IRF3 luciferase reporter, at 10 µM, stronger effect = higher value.
The target of assay [9] is Alpha-2C adrenergic receptor (Homo sapiens) (UniProt P18825). As to the kind of experiment: modulators of alpha2C/GIRK thallium flux, primary screen, cell-based, HEK293 alpha2C/GIRK1/2 (AID 624;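 active = fluorescence slope after compound addition differing from the mean of all screened samples at 99.7% confidence, in either direction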;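 note: slope of fluorescence ratio to pre-addition baseline per second over 15 to 24 s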). The conditions noted are these: thallium flux BTC fluorescence, at 10 µM, actives lie on both sides.
Sequence of Alpha-2C adrenergic receptor (Homo sapiens) (P18825 whole entry, looked up): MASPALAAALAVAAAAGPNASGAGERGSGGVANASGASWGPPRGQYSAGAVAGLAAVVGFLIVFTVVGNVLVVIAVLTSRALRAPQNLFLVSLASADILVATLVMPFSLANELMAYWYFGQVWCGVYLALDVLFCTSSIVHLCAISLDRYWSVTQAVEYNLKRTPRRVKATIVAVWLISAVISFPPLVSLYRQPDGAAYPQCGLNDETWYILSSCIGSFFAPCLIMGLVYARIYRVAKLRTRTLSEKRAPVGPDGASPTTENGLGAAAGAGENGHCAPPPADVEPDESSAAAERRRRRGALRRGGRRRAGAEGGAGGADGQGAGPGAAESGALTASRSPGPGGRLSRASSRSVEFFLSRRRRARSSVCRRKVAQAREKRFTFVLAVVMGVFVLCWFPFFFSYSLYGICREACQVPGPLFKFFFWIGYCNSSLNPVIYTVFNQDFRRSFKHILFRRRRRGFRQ
A short description of assay [10]: inhibitors of larval lipid processing in zebrafish, primary screen, whole organism, PED6 fluorescence, gall bladder and intestine (AID 686;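 active = a full or partial loss of lipid-probe fluorescence in the fish gall bladder, intestine or both, judged by eye; inactive = no fluorescence loss, or compound toxic to the fish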;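 note: larvae 5 to 7 days old with five fish per well; signal comes from phospholipase A2 cleavage of quenched PED6 carried via bile; overnight exposure to compound and PED6 before scoring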). The conditions noted are these: Zebrafish larvae PED6 lipid processing, fluorescence scoring. In outline:
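Also added: quenched phospholipase substrate PED6, 100 nM final, ingested by larvae; System: zebrafish larvae, 5-7 d; Quantity: 5 larvae per well; Compound: 20 µM single dose; Schedule: overnight compound and PED6 incubation; Read-out: visual per-well fluorescence inhibition score; Measured by: By-eye fluorescence microscopy; Medium: E3.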

Sequence of Muscarinic acetylcholine receptor M4 (Homo sapiens) (P08173 whole entry, looked up): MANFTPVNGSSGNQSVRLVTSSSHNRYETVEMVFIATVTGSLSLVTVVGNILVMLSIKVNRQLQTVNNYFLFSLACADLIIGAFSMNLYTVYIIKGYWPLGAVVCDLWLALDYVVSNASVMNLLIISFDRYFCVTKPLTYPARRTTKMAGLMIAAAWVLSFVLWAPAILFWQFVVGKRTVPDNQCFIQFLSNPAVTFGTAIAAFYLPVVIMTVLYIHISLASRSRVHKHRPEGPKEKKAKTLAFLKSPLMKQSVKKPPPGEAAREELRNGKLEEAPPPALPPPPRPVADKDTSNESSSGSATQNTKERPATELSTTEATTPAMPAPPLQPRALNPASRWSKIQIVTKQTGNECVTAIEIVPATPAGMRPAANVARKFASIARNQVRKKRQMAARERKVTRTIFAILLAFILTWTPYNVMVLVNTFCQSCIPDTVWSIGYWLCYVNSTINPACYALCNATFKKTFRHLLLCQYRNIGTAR

Broadly, the inhibition is the change of the read-out against control, counted positive when it falls. Molecule `CC(C)OC(=O)c1c(N)n(CC2CCCO2)c2nc3ccccc3nc12` (stereo not drawn) returned a cell count in [1] of 470. Further, the inhibition was -5.1% (inactive) in assay [1], -26.3% (inactive) in [3], 9.43% (inactive) in assay [7] and 13.4% (inactive) in assay [8]. In assay [2], the inhibition of aggregation was 23.6% (inactive). For the same molecule, the nuclei count in [2] is 104%; in [3], 191%. Besides, the values for the fluorescence slope in [4] and in assay [6] were -0.0217 (active) and 0.00718 (inactive), respectively. For the same molecule, the NADPH fluorescence slope in assay [5] was 1.4e-05 (inactive).

In assay [1], `COc1ccccc1CN1CCN(C(=O)Cc2ccccc2)CC1` came in with a cell count of 466. For the same molecule, the inhibition in [1] was 5.9% (inactive); in assay [3], 18.9% (inactive); in [7], -1.53% (inactive); in [8], 3.43% (inactive). The inhibition of aggregation in assay [2] was 2.7% (inactive). Also, the nuclei count in assay [2] was 101%; in assay [3], 112%. For the same molecule, the fluorescence slope in [4] was -0.326 (inactive). Further, the NADPH fluorescence slope in assay [5] is 3.1e-06 (inactive). For the same molecule, the slope in assay [9] was 0.00694 (inactive). The call in assay [10] was inactive.

In the case of `Cn1c(C(=O)N2CCC3(CC2)OCCO3)cc2c(=O)n(C)c3ccccc3c21`, in [1], the cell count was determined as 551. Moreover, the inhibition in assay [1] is -0.2% (inactive); in [3], -17.8% (inactive); in assay [7], 13.8% (inactive); in [8], 20.5% (inactive). The inhibition of aggregation in assay [2] is 26.7% (inactive). For the same molecule, the nuclei count in assay [2] was found to be 104%; in assay [3] it was 125%. Further, the fluorescence slope is -0.522 (inactive) in assay [4] and 0.00705 (inactive) in [6]. In addition, the NADPH fluorescence slope in [5] was -5.9e-06 (inactive).

Molecule `COc1ccc(CC2C(=O)NC(=O)NC2=O)c(OC)c1` gave a cell count in [1] of 757. The inhibition in assay [1] was 1.7% (inactive); in assay [3], -3.4% (inactive); in assay [7], -6.04% (inactive); in assay [8], -0.414% (inactive). For the same molecule, the inhibition of aggregation in assay [2] is -24.3% (inactive). Also, the nuclei count in [2] and in [3] was 105% throughout. Moreover, the fluorescence slope in assay [4] was -0.406 (inactive). Further, the NADPH fluorescence slope in assay [5] was 5.3e-05 (inactive). Further, the slope in [9] is 0.00731 (inactive).

For `CSc1ccc(CNC2CN3CCC2CC3)cc1` (stereo not drawn), the cell count in assay [1] turned out to be 350. The inhibition is 0.2% (inactive) in [1], 32.3% (inactive) in assay [3], 12.2% (inactive) in [7] and 24.5% (inactive) in [8]. The inhibition of aggregation in [2] was -0.6% (inactive). For the same molecule, the values for the nuclei count in assay [2] and in assay [3] were 103% and 102%, respectively. Further, the fluorescence slope in assay [4] is -0.421 (inactive); in assay [6], 0.00514 (inactive). In addition, the NADPH fluorescence slope in [5] was -9.5e-05 (inactive).

`O=C(O)Cn1cc(C(=O)c2ccccc2)c2ccccc21` had a cell count in [1] of 389. The inhibition in assay [1] was -3.3% (inactive); in assay [3], -22.1% (inactive); in assay [7], 9.27% (inactive); in assay [8], 23% (inactive). Moreover, the inhibition of aggregation in assay [2] was 16.7% (inactive). Also, the nuclei count in assay [2] is 89.2%; in [3] it was 104%. In addition, the fluorescence slope in assay [4] is -0.352 (inactive). Moreover, in [5], the NADPH fluorescence slope was 1.2e-06 (inactive). For the same molecule, in [9], the slope was 0.00605 (inactive). For the same molecule, in [10], the outcome was inactive.

`C=CCN1C(=O)C2(C(C(=O)OCC)=C(N)Oc3c2c(=O)oc2ccccc32)c2ccccc21` (stereo not drawn): the cell count in assay [1] came to 679. The inhibition in assay [1] is -7.1% (inactive); in assay [3], -41% (inactive); in [7], 13.6% (inactive); in assay [8], 21.3% (inactive). Also, in assay [2], the inhibition of aggregation is 10.1% (inactive). In addition, the nuclei count in [2] is 93.2%; in assay [3], 91.1%. The fluorescence slope in [4] was -0.467 (inactive). For the same molecule, the NADPH fluorescence slope in [5] was -0.000107 (inactive). For the same molecule, in assay [9], the slope was 0.00519 (inactive). For the same molecule, in assay [10], the result was inactive.

In assay [1], `CCOC(=O)C1=C(N)OC(C)=C(C(=O)OCCOC)C12C(=O)Nc1ccccc12` (stereo not drawn) displayed a cell count of 336. Also, the inhibition in assay [1] was 4.8% (inactive); in assay [3], -113% (inactive); in assay [7] it was 19.8% (inactive); in [8] it was 32% (inactive). Besides, the inhibition of aggregation in [2] was -0.2% (inactive). Moreover, the nuclei count in assay [2] worked out at 91.4%; in assay [3], 97%. The fluorescence slope in assay [4] is -0.454 (inactive). Also, in [5], the NADPH fluorescence slope is -0.000189 (active). For the same molecule, the slope in assay [9] is 0.00493 (inactive). For the same molecule, the molecule was classed as inactive in [10].

Molecule `C=CCOC(=O)COc1cc(C)cc2oc(=O)c3c(c12)CCC3` returned a cell count in assay [1] of 609. For the same molecule, the inhibition was 6% (inactive) in assay [1], 75.7% (active) in [3], -1.05% (inactive) in assay [7] and 99.1% (active) in [8]. In addition, the inhibition of aggregation in assay [2] is 20.1% (inactive). The nuclei count in assay [2] amounted to 85.8%; in assay [3], 49.1%. Besides, the fluorescence slope in assay [4] was -0.254 (inactive). Besides, the NADPH fluorescence slope in assay [5] is -4.4e-05 (inactive). Moreover, the slope in [9] was 0.00532 (inactive). Further, the result in [10] was inactive.

In assay [1], `CC(C)OCCCNC(=O)c1c(N)n(Cc2cccs2)c2nc3ccccc3nc12` returned a cell count of 434. The inhibition in [1] is -9.3% (inactive); in [3] it was 4.6% (inactive); in assay [7], 14.8% (inactive); in assay [8], 37.4% (inactive). Further, the inhibition of aggregation in assay [2] was 17.9% (inactive). The nuclei count in [2] was found to be 90.9%; in [3] it was 134%. For the same molecule, the fluorescence slope in assay [4] is -0.212 (inactive). The NADPH fluorescence slope in assay [5] is 1.8e-05 (inactive). Also, the slope in assay [9] was 0.00386 (inactive).

Regarding `Cn1c(=O)cc(SCC(=O)N2CCC3(CC2)OCCO3)c2ccc(Cl)cc21`, in [1], the cell count was found to be 442. The inhibition in assay [1] was 0.9% (inactive); in [3], 22.8% (inactive); in assay [7] it was 32.3% (inactive); in assay [8], 38.4% (inactive). Moreover, the inhibition of aggregation in assay [2] is 7.2% (inactive). For the same molecule, the nuclei count amounted to 84.4% in assay [2] and 106% in assay [3]. For the same molecule, the fluorescence slope is -0.556 (inactive) in assay [4] and 0.00629 (inactive) in [6]. Further, the NADPH fluorescence slope in assay [5] was -3.6e-05 (inactive).

`COc1ccc(CCn2c(O)c(C=NCCCN(C)C)c(=O)[nH]c2=O)cc1OC` yielded a cell count in assay [1] of 338. For the same molecule, the inhibition is -1.6% (inactive) in assay [1], -38.1% (inactive) in assay [3], 11.5% (inactive) in assay [7] and 8.09% (inactive) in assay [8]. For the same molecule, in assay [2], the inhibition of aggregation was 12.1% (inactive). The nuclei count in assay [2] turned out to be 110%; in [3], 108%. For the same molecule, the fluorescence slope in [4] was -0.446 (inactive). Further, in assay [5], the NADPH fluorescence slope is -2.8e-05 (inactive). Also, the slope in [9] was 0.00426 (inactive).

`Cc1ccc(CS(=O)(=O)CCC(=O)N2CCC3(CC2)OCCO3)cc1` displayed a cell count in [1] of 463. Also, the inhibition in [1] is 6% (inactive); in [3], -31.5% (inactive); in assay [7], 13.7% (inactive); in assay [8], 16.9% (inactive). In addition, the inhibition of aggregation in [2] was -8.2% (inactive). Besides, the nuclei count in [2] was 111%; in [3], 109%. Also, the fluorescence slope was -0.573 (inactive) in assay [4] and 0.00375 (inactive) in [6]. For the same molecule, the NADPH fluorescence slope in [5] was -6.6e-05 (inactive).
